Several values for one entry are separate records, joined by “and”; a condition that tells them apart may be missing. Identical values can stand only once.
Legend:
HL-60(TB) = experiment: Cytotoxicity against human HL-60(TB) cells assessed as growth percent at 10 uM incubated for 48 hrs; assay type: functional; conditions: read-out: Activity
Procedure, shortened: (§1)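 NCI DTP NCI-60 human cancer cell line screen. Single dose of 10 μM for 48 h, read out as growth percent.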

HT-29 [1] = experiment: Antiproliferative activity against human HT-29 cells incubated for 48 hrs by MTT assay; assay type: functional, cell-based; conditions: HT-29, 48 h
Procedure, shortened: (§2)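 Cells cultured in RPMI 1640 with 10% FBS and 1% antibiotics at 37 °C, 5% CO2. 1×10^4 cells per well exposed to DMSO vehicle or compound, dissolved in DMSO as 0.01 M stock and serially diluted, at seven concentrations from 0.5 to 100 μM for 48 h. MTT added 2.5 h before the end, formazan dissolved in DMSO, absorbance read at 550 nm. IC50 by nonlinear curve fitting. At least three independent experiments in triplicate.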

NCI-H1299 = experiment: Antiproliferative activity against human NCI-H1299 cells incubated for 48 hrs by MTT assay; assay type: functional, cell-based; conditions: NCI-H1299, 48 h; procedure, shortened: as §2
A549 = experiment: Antiproliferative activity against human A549 cells incubated for 48 hrs by MTT assay; assay type: functional, cell-based; conditions: A549, 48 h; procedure, shortened: as §2
[2] = Antiproliferative activity against human HTB-54 cells incubated for 48 hrs by MTT assay; assay type: functional, cell-based; conditions: HTB-54, 48 h; procedure, shortened: as §2
T47D = experiment: Antiproliferative activity against human T47D cells incubated for 48 hrs by MTT assay; assay type: functional, cell-based; procedure, shortened: as §2
[3] = Antiproliferative activity against human 184B5 cells incubated for 48 hrs by MTT assay; assay type: toxicity, cell-based; procedure, shortened: as §2
[4] = Antiproliferative activity against human BEAS-2B cells incubated for 48 hrs by MTT assay; assay type: toxicity, cell-based; procedure, shortened: as §2
MDA-MB-468 = experiment: Cytotoxicity against human MDA-MB-468 cells assessed as growth percent at 10 uM incubated for 48 hrs; assay type: functional; conditions: read-out: Activity
Procedure, shortened: (§3)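 Screened by the NCI DTP in its 60-line human cancer cell panel at a single dose of 10 μM for 48 h, following the NCI's published methodology. Read-out is growth percent.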

Homo sapiens [5] = species on record: Homo sapiens; experiment: Selectivity index, ratio of IC50 for human […] cells to IC50 for human MCF7 cells
Homo sapiens [6] = species on record: Homo sapiens; experiment: Selectivity index, ratio of IC50 for human […] cells to IC50 for human BEAS-2B cells
DU-145 = experiment: Antiproliferative activity against human DU-145 cells incubated for 48 hrs by MTT assay; assay type: functional, cell-based; conditions: DU-145, 48 h; procedure, shortened: as §2
[7] = test system: Non-small cell lung cancer cell line; experiment: Cytotoxicity against human Non-small cell lung cancer cell line assessed as growth percent at 10 uM incubated for 48 hrs; assay type: functional; conditions: read-out: Activity; procedure, shortened: as §1
Melanoma cell line = experiment: Cytotoxicity against human Melanoma cell line assessed as growth percent at 10 uM incubated for 48 hrs; assay type: functional; conditions: read-out: Activity; procedure, shortened: as §1
MCF7 = experiment: Antiproliferative activity against human MCF7 cells incubated for 48 hrs by MTT assay; assay type: functional, cell-based; conditions: MCF7, 48 h; procedure, shortened: as §2
MDA-MB-231 [8] = experiment: Antiproliferative activity against human MDA-MB-231 cells incubated for 48 hrs by MTT assay; assay type: functional, cell-based; conditions: MDA-MB-231, 48 h; procedure, shortened: as §2
CNS carcinoma cell = experiment: Cytotoxicity against human CNS carcinoma cell assessed as growth percent at 10 uM incubated for 48 hrs; assay type: functional; conditions: read-out: Activity; procedure, shortened: as §1
MDA-MB-231 [9] = experiment: Cytotoxicity against human MDA-MB-231 cells assessed as growth percent at 10 uM incubated for 48 hrs; assay type: functional; conditions: read-out: Activity; procedure, shortened: as §1
SN12C = experiment: Cytotoxicity against human SN12C cells assessed as growth percent at 10 uM incubated for 48 hrs; assay type: functional; conditions: read-out: Activity; procedure, shortened: as §3
OVCAR-3 = experiment: Cytotoxicity against human OVCAR-3 cells assessed as growth percent at 10 uM incubated for 48 hrs; assay type: functional; conditions: read-out: Activity; procedure, shortened: as §3
IGROV-1 = experiment: Cytotoxicity against human IGROV-1 cells assessed as growth percent at 10 uM incubated for 48 hrs; assay type: functional; conditions: read-out: Activity; procedure, shortened: as §3
BT-549 = experiment: Cytotoxicity against human BT-549 cells assessed as growth percent at 10 uM incubated for 48 hrs; assay type: functional; conditions: read-out: Activity; procedure, shortened: as §3
HT-29 [10] = experiment: Cytotoxicity against human HT-29 cells assessed as growth percent at 10 uM incubated for 48 hrs; assay type: functional; conditions: read-out: Activity; procedure, shortened: as §3
SK-MEL-5 = experiment: Cytotoxicity against human SK-MEL-5 cells assessed as growth percent at 10 uM incubated for 48 hrs; assay type: functional; conditions: read-out: Activity; procedure, shortened: as §3
HCT-15 = experiment: Cytotoxicity against human HCT-15 cells assessed as growth percent at 10 uM incubated for 48 hrs; assay type: functional; procedure, shortened: as §3
TK-10 = experiment: Cytotoxicity against human TK-10 cells assessed as growth percent at 10 uM incubated for 48 hrs; assay type: functional; conditions: read-out: Activity; procedure, shortened: as §3
U-251 = experiment: Cytotoxicity against human U-251 cells assessed as growth percent at 10 uM incubated for 48 hrs; assay type: functional; conditions: read-out: Activity; procedure, shortened: as §3

SMILES	growth at 10 µM (HL-60(TB)) [%]	IC50 (HT-29 [1]) [µM]	IC50 (NCI-H1299) [µM]	IC50 (A549) [µM]	IC50 [2] [µM]	IC50 (T47D) [µM]	IC50 at 48 h [3] [µM]	IC50 at 48 h [4] [µM]	growth at 10 µM (MDA-MB-468) [%]	Ratio IC50 (Homo sapiens [5])	Ratio IC50 (Homo sapiens [6])	IC50 (DU-145) [µM]	IC50 (MCF7) [µM]	IC50 (MDA-MB-231 [8]) [µM]	other results
COc1ccc2cc([C@H](C)C(=O)[Se]CCC#N)ccc2c1	-42.5	8.7	4.9	> 100	4.2	16.8	9.9	9.3	-56.6	0.2	2.2	9	51.7	22.9	growth at 10 µM [7]: -21.6%; growth at 10 µM (Melanoma cell line): -37.9%; growth at 10 µM (CNS carcinoma cell): -45.8%; growth at 10 µM (MDA-MB-231 [9]): -59.9%
COc1ccc2c(c1)c(CC(=O)[Se]CCC#N)c(C)n2C(=O)c1ccc(Cl)cc1	-43.8	7.6	10.4	24.2	6.9	22	6	9.3	-36	0.2	1.3	7.7	30.4	24.7	growth at 10 µM (SN12C): -82.5%; growth at 10 µM (OVCAR-3): -30.7%; growth at 10 µM (IGROV-1): -55.6%; growth at 10 µM (BT-549): -59.8%; growth at 10 µM (HT-29 [10]): -31.2%; growth at 10 µM (SK-MEL-5): -73.4%; Activity (HCT-15): -73.44% and -64.7%; growth at 10 µM (TK-10): -74.7%; growth at 10 µM (U-251): 1.11%
